From ChEMBL document CHEMBL3856250, “Discovery of 6-Fluoro-5-(R)-(3-(S)-(8-fluoro-1-methyl-2,4-dioxo-1,2-dihydroquinazolin-3(4H)-yl)-2-methylphenyl)-2-(S)-(2-hydroxypropan-2-yl)-2,3,4,9-tetrahydro-1H-carbazole-8-carboxamide (BMS-986142): A Reversible Inhibitor of Bruton's Tyrosine Kinase (BTK) Conformationally Constrained by Two …” (J Med Chem, 2016)

Columns and labels:
Cytochrome P450 2C9 = Cytochrome P450 2C9 (Homo sapiens, UniProt P11712); assay: Inhibition of CYP2C9 (unknown origin); type: ADME
[1] = Protein binding in mouse plasma; type: ADME, cell-free; conditions: read-out: PPB (converted)
Cytochrome P450 1A2 = target: T1, Cytochrome P450 1A2 (Homo sapiens, UniProt P05177); assay: Inhibition of CYP1A2 (unknown origin); type: ADME
T1 sequence (P05177 whole entry): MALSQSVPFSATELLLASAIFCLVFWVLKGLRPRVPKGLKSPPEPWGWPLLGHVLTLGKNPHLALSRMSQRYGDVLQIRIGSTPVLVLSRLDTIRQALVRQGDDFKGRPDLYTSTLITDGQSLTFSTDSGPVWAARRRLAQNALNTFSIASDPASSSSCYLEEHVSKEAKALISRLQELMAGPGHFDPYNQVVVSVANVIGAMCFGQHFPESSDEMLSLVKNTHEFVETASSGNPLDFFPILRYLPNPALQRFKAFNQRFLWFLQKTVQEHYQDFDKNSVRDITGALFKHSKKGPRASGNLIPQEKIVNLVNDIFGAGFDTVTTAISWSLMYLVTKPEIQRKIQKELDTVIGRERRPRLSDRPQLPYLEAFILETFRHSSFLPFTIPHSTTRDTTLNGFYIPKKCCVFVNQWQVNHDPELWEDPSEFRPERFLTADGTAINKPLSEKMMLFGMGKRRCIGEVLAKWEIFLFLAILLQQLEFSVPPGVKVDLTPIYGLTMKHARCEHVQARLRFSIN

[2] = Tmax in dog at 2 mg/kg, po; type: ADME, organism-based, Canis lupus familiaris; conditions: in vivo
[3] = MRT in rat at 2 mg/kg, iv; type: ADME, organism-based; conditions: in vivo
[4] = Protein binding in human serum; type: ADME; conditions: read-out: PPB (converted)
Mus musculus = assay: Antiathritis activity in anticollagen antibody-induced arthritis BALB/c mouse model assessed as reduction in LPS-induced paw swelling at 5 mg/kg, po qd followed by LPS addition on day 3 measured after 11 days relative to control; type: functional; parameters: scale not given: the % may be the effect or the level left
[5] = AUC in mouse at 6 mg/kg, po; type: ADME, organism-based; conditions: in vivo
[6] = Volume of distribution at steady state in rat at 2 mg/kg, iv; type: ADME, organism-based; conditions: in vivo, read-out: Vdss
[7] = target: T2, Tyrosine-protein kinase BTK (Homo sapiens, UniProt Q06187); assay: Inhibition of BTK in human peripheral B cells assessed as suppression of CD40/CD40L-stimulated CD69 surface expression; type: cell-based
[8] = Clearance in mouse at 3 mg/kg, iv; type: ADME, organism-based; conditions: in vivo
[9] = Tmax in rat at 5 mg/kg, po; type: ADME, organism-based; conditions: in vivo
[10] = Cmax in dog at 2 mg/kg, po; type: ADME, organism-based, Canis lupus familiaris; parameters: dose 2 mg/kg, route oral; conditions: in vivo
[11] = Cmax in mouse at 6 mg/kg, po; type: ADME, organism-based; parameters: dose 6 mg/kg, route oral; conditions: in vivo
[12] = target: Voltage-gated inwardly rectifying potassium channel KCNH2 (Homo sapiens, UniProt Q12809); assay: Inhibition of human ERG by patch clamp assay
[13] = target: T2, Tyrosine-protein kinase BTK; assay: Inhibition of BTK in human whole blood assessed as suppression of BCR/anti-IgM/IgG-stimulated CD69 surface expression after 18 hrs with agitation by FITC-staining based FACS analysis; type: tissue-based
[14] = Clearance in rat at 2 mg/kg, iv; type: ADME, organism-based; conditions: in vivo
[15] = Protein binding in monkey plasma; type: ADME, cell-free, Macaca mulatta; conditions: rhesus monkey, read-out: PPB (converted)
[16] = target: Tyrosine-protein kinase BTK (Mus musculus, UniProt P35991); assay: Inhibition of BTK in mouse whole blood assessed as suppression of BCR/anti-IgM/IgG-stimulated CD69 surface expression after 18 hrs with agitation by FITC-staining based FACS analysis; type: tissue-based
Summary of the method: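 Mouse whole blood was incubated with compound and stimulated with F(ab′)2 goat anti-mouse IgG+IgM (100 μg/mL) in the same way as the human assay (18 h, 37 °C, agitation). B cells were gated by APC anti-CD19, and CD69 was quantified as FITC MFI by FACS.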

[17] = Permeability of the compound at pH 5.5 by PAMPA assay; type: ADME; conditions: read-out: permeability
[18] = MRT in mouse at 3 mg/kg, iv; type: ADME, organism-based; conditions: in vivo
[19] = Cmax in cynomolgus monkey at 4 mg/kg, po; type: ADME, organism-based, Macaca fascicularis; parameters: dose 4 mg/kg, route oral; conditions: in vivo
Cytochrome P450 2D6 = Cytochrome P450 2D6 (Homo sapiens, UniProt P10635); assay: Inhibition of CYP2D6 (unknown origin); type: ADME
[20] = target: Proto-oncogene tyrosine-protein kinase Src (Homo sapiens, UniProt P12931); assay: Inhibition of SRC (unknown origin)
[21] = Drug metabolism in po dosed rat plasma assessed as isomerization of atropisomeric center after 24 hrs; type: ADME, organism-based; conditions: read-out: Drug metabolism
[22] = Volume of distribution at steady state in cynomolgus monkey at 2 mg/kg, iv; type: ADME, organism-based, Macaca fascicularis; conditions: in vivo, read-out: Vdss
[23] = Protein binding in rat plasma; type: ADME, cell-free; conditions: read-out: PPB (converted)
[24] = MRT in dog at 1 mg/kg, iv; type: ADME, organism-based, Canis lupus familiaris; conditions: in vivo
[25] = Cmax in rat at 5 mg/kg, po; type: ADME, organism-based; parameters: dose 5 mg/kg, route oral; conditions: in vivo
[26] = Oral bioavailability in dog at 2 mg/kg; type: ADME, organism-based, Canis lupus familiaris; conditions: in vivo
[27] = target: T2, Tyrosine-protein kinase BTK; assay: Inhibition of BTK in human peripheral B cells assessed as suppression of BCR/anti-IgM/IgG-stimulated CD86 surface expression; type: cell-based
[28] = Half life in rat at 2 mg/kg, iv; type: ADME, organism-based; conditions: in vivo
[29] = MRT in cynomolgus monkey at 2 mg/kg, iv; type: ADME, organism-based, Macaca fascicularis; conditions: in vivo
[30] = Volume of distribution at steady state in dog at 1 mg/kg, iv; type: ADME, organism-based, Canis lupus familiaris; conditions: in vivo, read-out: Vdss
[31] = AUC in mouse at 10 mg/kg; type: ADME, organism-based; conditions: in vivo
[32] = AUC in cynomolgus monkey at 4 mg/kg, po; type: ADME, organism-based, Macaca fascicularis; conditions: in vivo
[33] = Permeability of the compound at pH 7.4 by PAMPA assay; type: ADME; conditions: read-out: permeability
[34] = Protein binding in dog plasma; type: ADME, cell-free, Canis lupus familiaris; conditions: read-out: PPB (converted)

T2 sequence (Q06187 whole entry): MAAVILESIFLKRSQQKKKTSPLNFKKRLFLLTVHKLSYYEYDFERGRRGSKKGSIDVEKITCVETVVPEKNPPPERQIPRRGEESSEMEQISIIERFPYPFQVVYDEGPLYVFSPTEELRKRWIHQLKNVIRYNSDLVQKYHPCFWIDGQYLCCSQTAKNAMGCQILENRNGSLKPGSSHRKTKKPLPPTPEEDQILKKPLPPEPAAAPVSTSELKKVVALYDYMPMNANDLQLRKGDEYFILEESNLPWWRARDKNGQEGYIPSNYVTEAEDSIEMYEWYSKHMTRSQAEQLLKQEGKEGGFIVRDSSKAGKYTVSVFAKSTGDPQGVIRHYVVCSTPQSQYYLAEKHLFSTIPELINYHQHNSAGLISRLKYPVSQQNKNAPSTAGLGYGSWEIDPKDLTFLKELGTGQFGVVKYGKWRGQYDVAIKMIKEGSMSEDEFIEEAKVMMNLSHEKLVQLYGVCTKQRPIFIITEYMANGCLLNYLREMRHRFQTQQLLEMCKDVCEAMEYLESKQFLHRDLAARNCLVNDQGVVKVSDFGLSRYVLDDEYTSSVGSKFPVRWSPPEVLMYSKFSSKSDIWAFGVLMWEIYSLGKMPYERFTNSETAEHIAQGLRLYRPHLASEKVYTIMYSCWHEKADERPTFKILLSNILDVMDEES
Cytochrome P450 2C9, sequence (P11712 whole entry): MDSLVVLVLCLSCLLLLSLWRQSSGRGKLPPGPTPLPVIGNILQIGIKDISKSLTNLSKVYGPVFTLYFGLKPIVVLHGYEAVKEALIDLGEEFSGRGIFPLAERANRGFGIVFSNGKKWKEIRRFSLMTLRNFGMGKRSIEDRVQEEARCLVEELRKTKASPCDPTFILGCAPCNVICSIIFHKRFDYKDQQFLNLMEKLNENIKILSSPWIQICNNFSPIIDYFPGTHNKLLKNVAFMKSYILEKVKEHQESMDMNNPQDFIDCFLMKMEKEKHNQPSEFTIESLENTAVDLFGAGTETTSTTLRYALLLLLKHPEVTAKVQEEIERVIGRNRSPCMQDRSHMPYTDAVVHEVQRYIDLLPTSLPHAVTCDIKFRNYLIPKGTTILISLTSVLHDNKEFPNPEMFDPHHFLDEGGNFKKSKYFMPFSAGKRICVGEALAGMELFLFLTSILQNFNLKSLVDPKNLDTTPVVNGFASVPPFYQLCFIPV
Tyrosine-protein kinase BTK (Mus musculus, UniProt P35991), sequence (P35991 whole entry): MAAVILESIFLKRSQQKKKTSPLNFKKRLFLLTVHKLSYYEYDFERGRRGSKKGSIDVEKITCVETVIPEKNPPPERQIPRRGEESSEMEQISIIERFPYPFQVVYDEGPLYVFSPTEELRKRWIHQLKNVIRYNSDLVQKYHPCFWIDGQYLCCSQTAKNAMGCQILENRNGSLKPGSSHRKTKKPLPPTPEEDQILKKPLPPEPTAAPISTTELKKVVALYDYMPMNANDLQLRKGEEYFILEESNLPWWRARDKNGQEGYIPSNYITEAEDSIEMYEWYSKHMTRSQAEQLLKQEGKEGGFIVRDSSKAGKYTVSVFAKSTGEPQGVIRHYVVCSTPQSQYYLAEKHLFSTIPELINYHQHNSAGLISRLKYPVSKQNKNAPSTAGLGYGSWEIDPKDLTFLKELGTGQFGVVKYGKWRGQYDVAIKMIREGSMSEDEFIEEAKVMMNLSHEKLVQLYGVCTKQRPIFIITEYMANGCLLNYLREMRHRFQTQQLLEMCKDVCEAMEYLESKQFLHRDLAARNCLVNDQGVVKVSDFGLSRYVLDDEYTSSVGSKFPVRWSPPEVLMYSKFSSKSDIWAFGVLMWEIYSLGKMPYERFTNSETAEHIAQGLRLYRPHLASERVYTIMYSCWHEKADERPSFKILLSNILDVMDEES
Cytochrome P450 2D6, sequence (P10635 whole entry): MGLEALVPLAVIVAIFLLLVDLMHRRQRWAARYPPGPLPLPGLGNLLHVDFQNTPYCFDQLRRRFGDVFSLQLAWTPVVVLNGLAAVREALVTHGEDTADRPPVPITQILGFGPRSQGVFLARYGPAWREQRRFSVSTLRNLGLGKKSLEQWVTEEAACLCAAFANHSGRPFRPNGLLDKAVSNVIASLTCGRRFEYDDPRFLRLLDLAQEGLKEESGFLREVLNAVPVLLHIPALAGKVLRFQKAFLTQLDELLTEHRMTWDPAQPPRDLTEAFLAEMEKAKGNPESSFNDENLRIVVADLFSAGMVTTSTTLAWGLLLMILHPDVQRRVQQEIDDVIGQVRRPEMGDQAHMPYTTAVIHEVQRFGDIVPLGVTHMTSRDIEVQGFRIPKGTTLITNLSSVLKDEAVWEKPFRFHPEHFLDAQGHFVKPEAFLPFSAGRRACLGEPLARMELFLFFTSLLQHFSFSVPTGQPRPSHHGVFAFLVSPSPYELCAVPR
Proto-oncogene tyrosine-protein kinase Src, sequence (P12931 2-536 limits assumed): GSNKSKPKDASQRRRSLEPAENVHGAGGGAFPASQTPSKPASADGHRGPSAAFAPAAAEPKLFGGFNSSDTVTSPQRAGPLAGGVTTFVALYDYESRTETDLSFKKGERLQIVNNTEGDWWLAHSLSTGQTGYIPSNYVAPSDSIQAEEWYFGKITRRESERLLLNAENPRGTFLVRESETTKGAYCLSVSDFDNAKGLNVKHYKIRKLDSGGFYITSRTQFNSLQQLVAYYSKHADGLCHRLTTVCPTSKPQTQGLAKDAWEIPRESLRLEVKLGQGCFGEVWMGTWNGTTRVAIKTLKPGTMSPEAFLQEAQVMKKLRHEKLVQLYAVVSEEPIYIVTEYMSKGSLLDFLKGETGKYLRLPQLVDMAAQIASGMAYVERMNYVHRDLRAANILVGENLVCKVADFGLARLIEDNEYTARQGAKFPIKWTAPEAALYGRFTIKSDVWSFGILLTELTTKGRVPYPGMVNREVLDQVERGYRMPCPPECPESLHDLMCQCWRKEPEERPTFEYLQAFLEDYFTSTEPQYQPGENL
Voltage-gated inwardly rectifying potassium channel KCNH2, sequence (Q12809 whole entry): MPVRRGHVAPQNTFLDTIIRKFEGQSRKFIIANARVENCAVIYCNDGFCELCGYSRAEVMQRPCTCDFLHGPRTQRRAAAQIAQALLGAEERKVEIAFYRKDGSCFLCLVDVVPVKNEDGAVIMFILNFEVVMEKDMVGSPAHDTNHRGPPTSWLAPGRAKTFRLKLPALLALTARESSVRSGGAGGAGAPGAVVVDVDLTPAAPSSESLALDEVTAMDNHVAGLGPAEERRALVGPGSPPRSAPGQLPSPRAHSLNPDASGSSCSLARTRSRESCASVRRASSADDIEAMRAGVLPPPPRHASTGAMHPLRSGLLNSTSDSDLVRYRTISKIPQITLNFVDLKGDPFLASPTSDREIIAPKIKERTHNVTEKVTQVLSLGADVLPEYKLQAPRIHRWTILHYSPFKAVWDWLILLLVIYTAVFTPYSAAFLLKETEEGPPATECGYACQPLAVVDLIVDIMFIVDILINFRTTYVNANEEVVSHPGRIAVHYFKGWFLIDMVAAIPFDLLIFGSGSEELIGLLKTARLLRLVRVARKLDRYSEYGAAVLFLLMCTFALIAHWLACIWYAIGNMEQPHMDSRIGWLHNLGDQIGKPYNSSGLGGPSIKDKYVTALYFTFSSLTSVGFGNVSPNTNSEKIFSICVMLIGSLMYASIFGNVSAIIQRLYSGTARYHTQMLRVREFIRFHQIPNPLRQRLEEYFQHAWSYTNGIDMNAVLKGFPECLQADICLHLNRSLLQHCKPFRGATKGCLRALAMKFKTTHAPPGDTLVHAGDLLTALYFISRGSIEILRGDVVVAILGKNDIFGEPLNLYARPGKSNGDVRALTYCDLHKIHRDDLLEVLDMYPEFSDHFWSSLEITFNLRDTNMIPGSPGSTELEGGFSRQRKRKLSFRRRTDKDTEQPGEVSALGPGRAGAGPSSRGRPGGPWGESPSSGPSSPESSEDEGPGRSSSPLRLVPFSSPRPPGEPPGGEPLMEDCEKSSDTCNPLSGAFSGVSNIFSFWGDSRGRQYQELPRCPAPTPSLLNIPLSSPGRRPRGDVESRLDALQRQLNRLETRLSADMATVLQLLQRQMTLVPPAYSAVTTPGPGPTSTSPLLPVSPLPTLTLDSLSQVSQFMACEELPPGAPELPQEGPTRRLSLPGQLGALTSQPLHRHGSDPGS

IC50 (Cytochrome P450 2C9): 17100 nM | fraction unbound [1]: 0.015 | IC50 (Cytochrome P450 1A2): > 40000 nM | Tmax [2]: 3 h | MRT [3]: 5.1 h | fraction unbound [4]: 0.009 | AUC [5]: 39 µM·h | Vd [6]: 1.3 L/kg | IC50 [7]: > 10000 nM | clearance [8]: 4.1 mL/min/kg | Tmax [9]: 3 h | Cmax [10]: 1200 nM | Cmax [11]: 4900 nM | IC50 [13]: 90 nM | clearance [14]: 4.2 mL/min/kg | fraction unbound [15]: 0.012 | IC50 [16]: 140 nM | Papp [17]: 67.3 ×10⁻⁶ cm/s | MRT [18]: 4.8 h | Cmax [19]: 850 nM | IC50 (Cytochrome P450 2D6): > 40000 nM | IC50 [20]: 1100 nM | metabolised at 24 h [21]: < 2% | Vd [22]: 3 L/kg | fraction unbound [23]: 0.017 | MRT [24]: 18 h | Cmax [25]: 2300 nM | bioavailability [26]: 100% | IC50 [27]: 4 nM | half-life [28]: 3.6 h | MRT [29]: 4.7 h | Vd [30]: 3.4 L/kg | AUC [31]: 39 µM·h | AUC [32]: 5 µM·h | Papp [33]: 72.5 ×10⁻⁶ cm/s | fraction unbound [34]: 0.009
SMILES: Cc1c(-c2c(F)cc(C(N)=O)c3[nH]c4c(c23)CC[C@H](C(C)(C)O)C4)cccc1-n1c(=O)c2cccc(F)c2n(C)c1=O (atropisomer R) [BMS-986142]
Activity (Mus musculus): 72% | IC50 [12]: 5500 nM
